What was measured:
[1] = target: T1, Steroid 17-alpha-hydroxylase/17,20 lyase (Rattus norvegicus, UniProt P11715); assay: Inhibition of rat testicular microsomal Cytochrome P450 17A1
T1 sequence (P11715 whole entry): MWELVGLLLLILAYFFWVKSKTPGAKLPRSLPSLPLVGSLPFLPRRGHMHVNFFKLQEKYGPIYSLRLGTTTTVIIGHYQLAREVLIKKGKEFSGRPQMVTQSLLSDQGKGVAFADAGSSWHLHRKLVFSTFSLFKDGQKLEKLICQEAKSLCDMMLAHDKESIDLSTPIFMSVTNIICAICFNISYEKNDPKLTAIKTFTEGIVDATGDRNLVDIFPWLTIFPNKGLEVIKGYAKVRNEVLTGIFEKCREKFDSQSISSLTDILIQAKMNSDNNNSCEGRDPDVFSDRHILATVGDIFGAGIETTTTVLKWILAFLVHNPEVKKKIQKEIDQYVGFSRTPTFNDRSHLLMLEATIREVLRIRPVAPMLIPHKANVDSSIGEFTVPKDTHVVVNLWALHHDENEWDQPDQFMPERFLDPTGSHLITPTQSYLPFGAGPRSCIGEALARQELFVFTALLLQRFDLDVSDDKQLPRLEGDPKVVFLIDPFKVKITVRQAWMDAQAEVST
Summary of the method: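 Adult Sprague-Dawley rat (200-250 g) testicular microsomes, about 90 µg protein. [21-3H]-17α-hydroxypregnenolone was used at 10 µM total. Cofactors were NADP 65 µM, glucose 6-phosphate 0.71 mM and G6PDH 0.13 IU in phosphate buffer pH 7.4. Compounds were preincubated 10 min, then reacted 60 min under O2 at 34 °C. Released [3H]acetic acid was counted after chloroform extraction and charcoal treatment.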

[2] = target: T2, Steroid 17-alpha-hydroxylase/17,20 lyase (Homo sapiens, UniProt P05093); assay: Inhibition of human testicular microsomal Cytochrome P450 17A1
T2 sequence (P05093 whole entry): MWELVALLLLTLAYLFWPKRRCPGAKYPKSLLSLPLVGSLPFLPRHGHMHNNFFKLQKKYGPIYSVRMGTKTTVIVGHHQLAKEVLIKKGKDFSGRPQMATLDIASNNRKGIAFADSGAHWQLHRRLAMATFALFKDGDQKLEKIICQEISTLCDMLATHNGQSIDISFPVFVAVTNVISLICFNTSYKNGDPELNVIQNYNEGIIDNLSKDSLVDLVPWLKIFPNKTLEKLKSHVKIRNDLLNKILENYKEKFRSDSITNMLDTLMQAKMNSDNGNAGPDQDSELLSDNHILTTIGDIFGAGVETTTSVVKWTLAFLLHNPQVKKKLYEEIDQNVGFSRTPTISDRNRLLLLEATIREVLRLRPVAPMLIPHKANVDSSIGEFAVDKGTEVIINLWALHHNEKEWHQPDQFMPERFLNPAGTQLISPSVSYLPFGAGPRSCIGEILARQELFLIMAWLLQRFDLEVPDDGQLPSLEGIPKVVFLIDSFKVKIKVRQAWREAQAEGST
Summary of the method: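 Human testis microsomes (orchidectomy tissue from untreated prostate cancer patients, stored at -70 °C, diluted in 0.1 M phosphate buffer). Radiometric: 10 μM [21-3H]-17α-hydroxypregnenolone, NADPH-generating system, pH 7.4, 10 min preincubation, then ~90 µg protein for 60 min under O2 at 34 °C. [3H]acetic acid measured in aqueous phase after chloroform extraction and charcoal. IC50 from log-log regression; six concentrations.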

[3] = target: T1, Steroid 17-alpha-hydroxylase/17,20 lyase; assay: Percent inhibition of rat testicular microsomal Cytochrome P450 17A1; No Inhibition
Summary of the method: (§1)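 Single-concentration screen at 1500 nM using adult Sprague-Dawley rat testis microsomes. Incubation: 10 μM [21-3H]-17α-hydroxypregnenolone with NADPH-generating system, pH 7.4, 60 min, 34 °C, under O2. Percent inhibition was read from tritiated acetic acid in the aqueous phase after chloroform extraction of steroids.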

[4] = target: T2, Steroid 17-alpha-hydroxylase/17,20 lyase; assay: Percent inhibition of human testicular microsomal Cytochrome P450 17A1; set-up: concentration or dose not given beside the values
Summary of the method: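 Human testis microsomes were incubated 60 min at 34 °C under O2 with 10 μM [21-3H]-17α-hydroxypregnenolone and NADPH-generating system (pH 7.4). Test compound was present at a single 150 or 400 nM. Inhibition was read from [3H]acetic acid released to the aqueous phase after chloroform extraction.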

[5] = target: T1, Steroid 17-alpha-hydroxylase/17,20 lyase; assay: Percent inhibition of rat testicular microsomal Cytochrome P450 17A1; set-up: concentration or dose not given beside the values; summary of the method: as §1

| IC50 [2] | Inhibition [3] | Inhibition [4] | Conc [2] | Inhibition [5] | Structure (SMILES) | IC50 [1] |
| --- | --- | --- | --- | --- | --- | --- |
|  | Not Active | 25% | 150 nM |  | Cn1ccc(C2=CCC3C4CC=C5CC(O)CC[C@]5(C)C4CC[C@]23C)n1 (some centres not stated) |  |
|  |  | 21% | 150 nM | 93% | C[C@]12CCC3C(CC=C4CC(O)CC[C@@]43C)C1CCC2c1ccno1 (some centres not stated) |  |
| 42 nM |  |  |  |  | C[C@]12CC[C@H](O)CC1=CC[C@@H]1[C@@H]2CC[C@]2(C)C(c3ccn[nH]3)=CC[C@@H]12 | 28 nM |
|  |  |  |  |  | CC(=O)N1CCN(c2ccc(OC[C@H]3CO[C@](Cn4ccnc4)(c4ccc(Cl)cc4Cl)O3)cc2)CC1 [KETOCONAZOLE] | 1070 nM |
| 199 nM |  |  |  | 55% | CC(=O)O[C@H]1CC[C@@]2(C)C(=CC[C@H]3[C@@H]4CC[C@H](c5c[nH]cn5)[C@@]4(C)CC[C@@H]32)C1 |  |
| 108 nM |  |  |  |  | C[C@]12CC[C@H](O)CC1=CC[C@@H]1[C@@H]2CC[C@]2(C)C(c3ccno3)=CC[C@@H]12 | 84 nM |
| > 30000 nM |  |  |  |  | CC(C1N=CC=N1)[C@H]1CCC2C3CCC4=CC(=O)CC[C@]4(C)C3CC[C@@]21C (some centres not stated) |  |
|  |  |  | 400 nM | 25% | C[C@]12CCC(=O)C=C1CCC1C2CC[C@@]2(C)C1CC[C@@H]2C1N=CC=N1 (some centres not stated) |  |
| 59 nM |  |  |  |  | C[C@]12CCC(=O)C=C1CCC1C2CC[C@]2(C)C(c3ccn[nH]3)=CCC12 (some centres not stated) | 76 nM |
| 21 nM |  |  |  | 65% | C[C@]12CC[C@H](O)CC1=CC[C@@H]1[C@@H]2CC[C@]2(C)C(c3ncc[nH]3)=CC[C@@H]12 |  |
| 39 nM |  |  |  |  | C[C@]12CCC(=O)C=C1CCC1C2CC[C@]2(C)C(c3ccno3)=CCC12 (some centres not stated) | 32 nM |
| 100 nM |  |  |  |  | CC(=O)O[C@H]1CC[C@@]2(C)C(=CC[C@H]3[C@@H]4CC[C@H](C5=CNC(C(C)=O)N5)[C@@]4(C)CC[C@@H]32)C1 (some centres not stated) | 5460 nM |
|  | Not Active | 12% | 150 nM |  | Cn1nccc1C1=CCC2C3CC=C4CC(O)CC[C@]4(C)C3CC[C@]12C (some centres not stated) |  |
| 1110 nM |  |  |  | 54% | C[C@]12CCC3C(CC=C4CC(O)CC[C@@]43C)C1CCC2c1ccon1 (some centres not stated) |  |
|  | Not Active | 11% | 150 nM |  | C[C@]12CCC(O)CC1=CCC1C2CC[C@]2(C)C(c3ccnn3-c3ccccc3)=CCC12 (some centres not stated) |  |
|  |  | 20% | 150 nM | 92% | C[C@]12CCC3C(CC=C4CC(O)CC[C@@]43C)C1CCC2c1ccn[nH]1 (some centres not stated) |  |

| Structure (SMILES) | IC50 [2] | Inhibition [3] | Inhibition [4] | Conc [2] | Inhibition [5] | IC50 [1] |
| --- | --- | --- | --- | --- | --- | --- |
| C[C@]12CCC(=O)C=C1CCC1C2CC[C@@]2(C)C1CC[C@@H]2c1cnc[nH]1 (some centres not stated) | 58 nM |  |  |  |  | 79 nM |
| C[C@]12CCC3C(CC=C4CC(O)CC[C@@]43C)C1CCC2c1ncc[nH]1 (some centres not stated) |  |  | 24% | 400 nM | 19% |  |
| Cc1nc(C2CCC3C4CC=C5CC(O)CC[C@]5(C)C4CC[C@]23C)co1 (some centres not stated) |  | Not Active | 21% | 400 nM |  |  |
| C[C@]12CCC(=O)C=C1CCC1C2CC[C@]2(C)C(c3cnc[nH]3)=CCC12 (some centres not stated) | 50 nM |  |  |  |  | 14 nM |
| Cc1ncc([C@H]2CC[C@H]3[C@@H]4CC=C5C[C@@H](O)CC[C@]5(C)[C@H]4CC[C@]23C)[nH]1 |  |  | 26% |  |  | 4810 nM |
| CC(=O)O[C@H]1CC[C@@]2(C)C(=CC[C@@H]3[C@@H]2CC[C@]2(C)C(c4cnc[nH]4)=CC[C@@H]32)C1 |  |  |  |  | 92% |  |
| C[C@]12CC[C@H]3[C@@H](CC=C4C[C@@H](O)CC[C@@]43C)[C@@H]1CC[C@@H]2c1cnc[nH]1 | 66 nM |  |  |  |  | 91 nM |
| C[C@]12CCC(O)CC1=CCC1C2CC[C@@]2(C)C1CC[C@@H]2c1c[nH]c(-c2ccccc2)n1 (some centres not stated) |  | Not Active | 21% | 400 nM |  |  |
| C[C@]12CC[C@H](O)CC1=CC[C@@H]1[C@@H]2CC[C@@]2(C)[C@H]1CC1O[C@]12c1cnc[nH]1 (some centres not stated) | 430 nM |  |  |  |  |  |
| C[C@]12CCC(=O)C=C1CCC1C2CC[C@@]2(C)C1CC[C@]2(O)c1c[nH]cn1 (some centres not stated) | 1200 nM |  |  |  |  |  |
| C[C@]12CC[C@H](O)CC1=CC[C@@H]1[C@@H]2CC[C@]2(C)C(c3c[nH]cn3)=CC[C@@H]12 | 24 nM |  |  |  |  | 49 nM |
